Results reported in ChEMBL document CHEMBL2086328, “¹⁸F-labeled 2-phenylquinoxaline derivatives as potential positron emission tomography probes for in vivo imaging of β-amyloid plaques” (Eur J Med Chem, 2012).

Tests used:
[1] = Displacement of [125I]IMPY from amyloid beta (1 to 42) after 2 hrs by gamma counting
Procedure, shortened: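 Competition binding against [125I]IMPY (radiochemical purity >95%) on Aβ1-42 aggregates with 1% BSA solution; inhibitor 10^-4–10^-9.5 M; 37 °C, 2 h. Free and bound separated by vacuum filtration on GF/B filters, three PBS washes (0.02 M, pH 7.4, room temperature); filters gamma-counted. Three repeats; IC50 fitted, Ki from Cheng–Prusoff.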

[2] = Lipophilicity, log D of the compound; assay type: physicochemical; conditions: octanol/water
Procedure, shortened: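 18F tracer (740 kBq) in 3 g n-octanol plus 3 g PBS (0.05 M, pH 7.4). Vortexed 3 min at room temperature, centrifuged 5 min at 3000 rpm; weighed samples from octanol and buffer layers counted.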

Brain [3] = assay: Ratio of drug level in ICR mouse brain after 2 mins to ICR mouse brain after 60 mins at 370 kBq, iv; assay type: ADME, organism-based; conditions: in vivo
Procedure, shortened: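 Same intravenous study in ICR mice (370 kBq 18F tracer in saline/10% EtOH, n = 5 per time point). Ratio is brain %ID/g at 2 min divided by brain %ID/g at 60 min post-injection.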

[4] = Binding affinity to beta-amyloid
Brain [5] = assay: Biodistribution in ICR mouse brain at 370 kBq, iv after 2 mins by gamma counting; assay type: ADME, organism-based; conditions: in vivo
Procedure, shortened: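 Male ICR mice (five weeks, 20–22 g), tail-vein injection of 18F tracer in 0.1 mL saline with 10% EtOH. Killed by decapitation at set times, n = 5 per time point. Organs removed, weighed and gamma-counted; %ID/g wet tissue from comparison with diluted aliquots of injected dose; mean ± SD.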

Ki [1]	logD [2]	Ratio (Brain [3])	Ki [4]	Drug uptake (Brain [5])	Structure (SMILES)
2.9 nM	2.41	3.9	2.87 nM	7.33 % ID/g	CNc1ccc(/C=C/c2ccc(OCCOCCOCC[18F])nc2)cc1 [FLORBETAPIR F 18]
			1.7 nM		[11CH3]Nc1ccc(-c2nc3ccc(O)cc3s2)cn1
			0.74 nM		CNc1ccc(-c2nc3ccc(O)cc3s2)cc1[18F] [FLUTEMETAMOL F 18]
			2.22 nM		CNc1ccc(/C=C/c2ccc(OCCOCCOCC[18F])cc2)cc1 [FLORBETABEN F18]
